From ChEMBL document CHEMBL1137569, “Pharmacomodulations around the 4-oxo-1,4-dihydroquinoline-3-carboxamides, a class of potent CB2-selective cannabinoid receptor ligands: consequences in receptor affinity and functionality” (J Med Chem, 2007)

Key:
[1] = molecular target: T1, Cannabinoid receptor 2 (Homo sapiens, UniProt P34972); test: Inhibition of human CB2 receptor expressed in CHO cells; format: cell-based
[2] = molecular target: T1, Cannabinoid receptor 2; test: Displacement of [3H]CP-55940 from human CB2 receptor expressed in CHO cells; format: cell-based; set-up: concentration or dose not given beside the values
Summary of the method: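 Competitive radioligand binding on membranes from CHO cells expressing hCB2, with [3H]-CP-55,940 as tracer. Compounds were first screened at 10 µM. Ki at CB2 was then determined for those displacing more than 60% of specific binding.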

[3] = molecular target: T1, Cannabinoid receptor 2; test: Displacement of [3H]SR-141716A from human CB2 receptor expressed in CHO cells at 10 uM; format: cell-based
[4] = molecular target: T1, Cannabinoid receptor 2; test: Activity at human CB2 receptor expressed in CHO cells assessed as stimulated [35S]GTP-gamma-S binding relative to control; format: functional, cell-based; set-up: concentration or dose not given beside the values
[5] = molecular target: Cannabinoid receptor 1 (Homo sapiens) (UniProt P21554); test: Displacement of [3H]SR-141716A from human CB1 receptor expressed in CHO cells at 10 uM; format: cell-based
Summary of the method: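 Single-concentration (10 µM) competition screen on membranes from CHO cells expressing hCB1, with [3H]SR-141716A as radioligand. Read-out is percent displacement of the radioligand from its binding site.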

T1 sequence (P34972 whole entry): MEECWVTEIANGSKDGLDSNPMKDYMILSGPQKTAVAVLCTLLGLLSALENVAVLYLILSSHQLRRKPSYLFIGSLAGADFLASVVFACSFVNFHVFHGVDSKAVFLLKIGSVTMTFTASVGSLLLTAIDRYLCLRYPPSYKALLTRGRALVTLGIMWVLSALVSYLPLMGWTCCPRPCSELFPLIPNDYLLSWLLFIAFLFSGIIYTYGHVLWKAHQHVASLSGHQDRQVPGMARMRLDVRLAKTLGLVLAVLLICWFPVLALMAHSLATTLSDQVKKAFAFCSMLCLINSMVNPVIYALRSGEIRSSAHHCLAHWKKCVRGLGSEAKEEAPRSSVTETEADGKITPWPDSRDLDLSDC
Chain of Cannabinoid receptor 1 (Homo sapiens) (P21554 whole entry): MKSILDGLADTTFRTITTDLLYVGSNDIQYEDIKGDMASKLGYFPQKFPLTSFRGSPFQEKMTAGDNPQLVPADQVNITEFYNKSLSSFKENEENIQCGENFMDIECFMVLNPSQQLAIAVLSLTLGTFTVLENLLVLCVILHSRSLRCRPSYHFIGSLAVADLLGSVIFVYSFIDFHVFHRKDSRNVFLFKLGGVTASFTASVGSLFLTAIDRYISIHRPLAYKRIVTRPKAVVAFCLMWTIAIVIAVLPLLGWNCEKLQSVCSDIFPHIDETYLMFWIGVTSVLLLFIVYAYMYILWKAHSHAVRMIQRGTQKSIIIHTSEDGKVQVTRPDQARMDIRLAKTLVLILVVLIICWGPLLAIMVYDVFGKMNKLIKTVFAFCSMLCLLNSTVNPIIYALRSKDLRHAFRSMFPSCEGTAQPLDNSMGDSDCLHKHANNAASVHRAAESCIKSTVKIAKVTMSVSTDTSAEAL

O=C(c1cn(Cc2ccc(F)cc2)c2ccccc2c1=O)c1cccc2ccccc12
Ki [1]: 0.225 µM
Activity [2]: 112%
Activity [3]: 70%

CCCCCn1cc(NC(=O)C23CC4CC(CC(C4)C2)C3)c(=O)c2ccccc21
Ki [1]: 0.0255 µM
Activity [4]: 120%
Activity [2]: 99.9%

CCCCCn1cc(C(=O)NCC23CC4CC(CC(C4)C2)C3)c(=O)c2ccccc21
Ki [1]: 0.0506 µM
Activity [4]: 155%
Activity [2]: 87.2%

CCCCCn1cc(C(=O)NC23CC4CC(C)(CC(C)(C4)C2)C3)c(=O)c2ccc(Cl)cc21
Ki [1]: 0.0053 µM
Activity [4]: 51.6%
Activity [2]: 106%

CCCCCn1cc(C(=O)c2cccc3ccccc23)c(=O)c2ccccc21
Ki [1]: 0.154 µM
Activity [5]: 56%
Activity [2]: 97%

CCCCCn1cc(NC(=O)c2cccc3ccccc23)c(=O)c2ccccc21
Ki [1]: 0.265 µM
Activity [4]: 139%
Activity [2]: 97.4%

CCCCCn1cc(C(=O)NC23CC4CC(C)(CC(C)(C4)C2)C3)c(=O)c2cc(Cl)ccc21
Ki [1]: 0.0546 µM
Activity [4]: 49.6%
Activity [2]: 86.7%

CCCCCn1c(C)c(C(=O)NC23CC4CC(C)(CC(C)(C4)C2)C3)c(=O)c2ccccc21
Ki [1]: 0.2 µM
Activity [4]: 128%
Activity [2]: 96.7%

CCCCCn1cc(C(=O)NC23CC4CC(C)(CC(C)(C4)C2)C3)c(=O)c2cccc(Cl)c21
Ki [1]: 0.0274 µM
Activity [4]: 187%
Activity [2]: 98.7%
